The source of these data is ChEMBL document CHEMBL4190269, “Design, synthesis and biological evaluation of novel 6-substituted pyrrolo [3,2-d] pyrimidine analogues as antifolate antitumor agents” (2017).

The subject of assay [1] is HL-60. The assay can be described thus: Antiproliferative activity against human HL60 cells after 48 hrs by MTS assay. The format is functional. The following applies: HL-60, 48 h. In a few lines: (§1)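 Cells in RPMI-1640 or DMEM with 10% FBS, 37 °C, 5% CO2. Exponentially growing cells seeded at 5 × 10^3 per well and grown 12 h. Compounds added at 10 nM to 100 μM for 48 h. MTS reagent added for 3 h, then OD read at 490 nm. 0.1% DMSO as control. Mean viability from three independent experiments.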

In assay [2] the test system is A549. The assay can be described thus: Antiproliferative activity against human A549 cells after 48 hrs by MTS assay. The assay is classed as functional. The following applies: A549, 48 h. In a few lines: as §1
Background: Formazan colour is commonly taken as a measure of viable cells.

A further assay has as its system NCI-H1299. The assay can be described thus: Antiproliferative activity against human NCI-H1299 cells after 48 hrs by MTS assay. The format is functional. The following applies: NCI-H1299, 48 h. The method in brief: as §1
The next assay has as its system HeLa. The assay can be described thus: Antiproliferative activity against human HeLa cells after 48 hrs by MTS assay. The assay is classed as functional. In a few lines:
as §1

A further assay concerns HCT-116. The assay can be described thus: Antiproliferative activity against human HCT116 cells after 48 hrs by MTS assay. The assay is classed as functional. The following applies: HCT-116, 48 h.
For a further assay, the system named is HT-29. The assay can be described thus: Antiproliferative activity against human HT-29 cells after 48 hrs by MTS assay. The format is functional. The following applies: HT-29, 48 h. The method in brief:
as §1

Assay [3] relates to A549. The assay can be described thus: Inhibition of colony formation in human A549 cells at 20 uM treated for 48 hrs followed by compound washout measured after 8 days by Giemsa staining based assay. The assay is classed as functional, cell-based. In a few lines: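 About 100 A549 cells per well plated and kept 24 h in RPMI with 10% dFBS and 2 nM LCV at 37 °C, 5% CO2. Compound at 0-20 μM added for 48 h, then medium replaced with drug-free medium for 8 days. Colonies fixed in methanol 30 min, Giemsa-stained 30 min, then counted.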

For assay [4], the target named is T1, Dihydrofolate reductase (Homo sapiens) (UniProt P00374).
T1 sequence (whole entry): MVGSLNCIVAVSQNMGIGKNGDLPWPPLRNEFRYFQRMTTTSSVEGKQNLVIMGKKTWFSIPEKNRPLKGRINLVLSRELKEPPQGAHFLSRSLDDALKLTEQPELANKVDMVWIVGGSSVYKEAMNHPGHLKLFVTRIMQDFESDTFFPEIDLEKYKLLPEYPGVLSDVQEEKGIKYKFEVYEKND
The assay can be described thus: Inhibition of recombinant human DHFR at 100 uM using dihydrofolate as substrate in presence of NADPH by spectrophotometric method relative to control. The method in brief:
(§2)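 Recombinant human DHFR assayed with 0.1 mM dihydrofolate, 0.3 mM NADPH and 100 mM KCl, pH 7.5, 32 °C. Reaction started by adding enzyme and followed as OD change at 340 nm. Percent inhibition recorded at 1, 10 and 100 μM.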

The target in assay [5] is T1, Dihydrofolate reductase (Homo sapiens). The assay can be described thus: Inhibition of recombinant human DHFR at 1 to 10 uM using dihydrofolate as substrate in presence of NADPH by spectrophotometric method. The method in brief:
as §2

Assay [6] has as its system HL-60. The assay can be described thus: Antiproliferative activity against human HL60 cells up to 1000 uM after 48 hrs in presence of excess of adenosine and AICA by MTS assay. The format is functional, cell-based.
For assay [7], the system named is HL-60. The assay can be described thus: Antiproliferative activity against human HL60 cells up to 1000 uM after 48 hrs in presence of excess of thymidine by MTS assay. The assay is classed as functional, cell-based.
Assay [8] deals with A549. The assay can be described thus: Cell cycle arrest in human A549 cells assessed as accumulation at G1 phase at 1 uM after 72 hrs by propidium iodide staining based flow cytometry (reference value: 40.9%). The format is functional. In a few lines:
(§3)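 A549 cells treated 72 h in RPMI1640 with 10% dFBS and 2 nM LCV. Washed twice in ice-cold PBS and fixed in 70% ethanol at 4 °C overnight. Stained ≥20 min at room temperature in the dark with 50 μg/mL PI and 100 μg/mL RNase. Phase percentages from 1 × 10^4 cells by flow cytometry. DMSO-treated cells as reference.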
A general note: A flow cytometer gives signals particle by particle.

Assay [9] concerns A549. The assay can be described thus: Cell cycle arrest in human A549 cells assessed as accumulation at S phase at 1 uM after 72 hrs by propidium iodide staining based flow cytometry (reference value: 51.3%). The format is functional. In a few lines: as §3
Assay [10] has as its system A549. The assay can be described thus: Cell cycle arrest in human A549 cells assessed as accumulation at G2 phase at 1 uM after 72 hrs by propidium iodide staining based flow cytometry (reference value: 7.8%). The assay is classed as functional. The method in brief: as §3
Assay [11] deals with A549. The assay can be described thus: Cell cycle arrest in human A549 cells assessed as accumulation at G1 phase at 10 uM after 72 hrs by propidium iodide staining based flow cytometry (reference value: 40.9%). The format is functional. The method in brief: as §3
The subject of assay [12] is A549. The assay can be described thus: Cell cycle arrest in human A549 cells assessed as accumulation at S phase at 10 uM after 72 hrs by propidium iodide staining based flow cytometry (reference value: 51.3%). The assay is classed as functional. The method in brief:
as §3

For assay [13], the system named is A549. The assay can be described thus: Cell cycle arrest in human A549 cells assessed as accumulation at G2 phase at 10 uM after 72 hrs by propidium iodide staining based flow cytometry (reference value: 7.8%). The format is functional. In a few lines:
as §3

Assay [14] deals with A549. The assay can be described thus: Induction of apoptosis in human A549 cells assessed as necrotic cells at 1 uM after 72 hrs by Annexin V-FITC/propidium iodide staining based flow cytometry (reference value: 3.58%). The assay is classed as functional. The method in brief:
(§4)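 A549 cells exposed 72 h in RPMI with 10% dFBS and 2 nM LCV, with an untreated control. Harvested by trypsinization and washed twice in cold PBS. Stained with annexin V-FITC/PI and ≥1 × 10^4 cells analyzed by flow cytometry. Quadrants: LR early apoptosis, UR late apoptosis/necrosis, UL dead, LL viable.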

Assay [15] relates to A549. The assay can be described thus: Induction of apoptosis in human A549 cells assessed as late apoptotic cells at 1 uM after 72 hrs by Annexin V-FITC/propidium iodide staining based flow cytometry (reference value: 1.24%). The assay is classed as functional. The method in brief: as §4
In assay [16] the test system is A549. The assay can be described thus: Induction of apoptosis in human A549 cells assessed as live cells at 1 uM after 72 hrs by Annexin V-FITC/propidium iodide staining based flow cytometry (reference value: 94.86%). The assay is classed as functional. The method in brief:
as §4

The subject of assay [17] is A549. The assay can be described thus: Induction of apoptosis in human A549 cells assessed as early apoptotic cells at 1 uM after 72 hrs by Annexin V-FITC/propidium iodide staining based flow cytometry (reference value: 0.32%). The format is functional. In a few lines:
as §4

Assay [18] deals with A549. The assay can be described thus: Induction of apoptosis in human A549 cells assessed as necrotic cells at 10 uM after 72 hrs by Annexin V-FITC/propidium iodide staining based flow cytometry (reference value: 3.58%). The assay is classed as functional. The method in brief: as §4
Assay [19] deals with A549. The assay can be described thus: Induction of apoptosis in human A549 cells assessed as late apoptotic cells at 10 uM after 72 hrs by Annexin V-FITC/propidium iodide staining based flow cytometry (reference value: 1.24%). The format is functional. In a few lines: as §4
Assay [20] deals with A549. The assay can be described thus: Induction of apoptosis in human A549 cells assessed as live cells at 10 uM after 72 hrs by Annexin V-FITC/propidium iodide staining based flow cytometry (reference value: 94.86%). The format is functional. In a few lines: as §4
Assay [21] has as its system A549. The assay can be described thus: Induction of apoptosis in human A549 cells assessed as early apoptotic cells at 10 uM after 72 hrs by Annexin V-FITC/propidium iodide staining based flow cytometry (reference value: 0.32%). The assay is classed as functional. In a few lines: as §4

The structures appear in SMILES notation. Active and inactive are the calls of the source. The calls are words filed in the database; no cut-off is given here. Where only a bound is given, the exact number is not on record here.

As a reminder, the GI50 is the concentration giving 50% growth inhibition. Consider `CN(Cc1cc2nc(N)[nH]c(=O)c2[nH]1)c1ccc(C(=O)N[C@@H](CCC(=O)O)C(=O)O)cc1`, for which the GI50 with HL-60 [1], in the assay on A549 [2], with NCI-H1299, with HeLa, in the assay on HCT-116 and in the assay on HT-29 was over 100 µM throughout.
For the compound `Nc1nc2c(Br)c(CNc3ccc(C(=O)N[C@@H](CCC(=O)O)C(=O)O)cc3)[nH]c2c(=O)[nH]1`, the GI50 is 40.1 µM in the assay with HL-60 [1]; 83 µM with A549 [2]; over 100 µM in the assay with NCI-H1299; over 100 µM with HeLa; over 100 µM with HCT-116; over 100 µM with HT-29.
The inhibition is how much of the control response was suppressed. Take `Nc1nc2cc(CCc3ccc(C(=O)N[C@@H](CCC(=O)O)C(=O)O)cc3)[nH]c2c(=O)[nH]1`: the inhibition result (in the assay on A549 [3]; in assay [5]) was “Active” each time. For the same compound, the GI50 with HL-60 [1] was 8.92 µM; with A549 [2] it was 0.73 µM; in the assay with NCI-H1299, 1.72 µM; in the assay on HeLa, 73.1 µM; with HCT-116, 54.6 µM; with HT-29, 99.1 µM. For the same compound, in [4], the inhibition is 66.7%. Also, the outcome in the assay with HL-60 [6] and with HL-60 [7] was Active. The Activity in the assay with A549 [8] turned out to be 33.7%; in the assay with A549 [9], 51.3%; in the assay on A549 [10] it was 15%; with A549 [11], 35%; with A549 [12] it was 45.6%; in the assay with A549 [13], 19.4%. The Activity in the assay with A549 [14] turned out to be 4.46%; in the assay on A549 [15], 1.07%; in the assay with A549 [16] it was 94.08%; in the assay with A549 [17], 0.39%; in the assay on A549 [18], 3.56%; in the assay on A549 [19], 3.21%. In addition, the values for the Activity in the assay on A549 [20] and with A549 [21] were 88.02% and 4.4%, respectively.
With `Nc1nc2c(I)c(CNc3ccc(C(=O)N[C@@H](CCC(=O)O)C(=O)O)cc3)[nH]c2c(=O)[nH]1`, the GI50 in the assay with HL-60 [1] was 54.2 µM; in the assay with A549 [2] it was over 100 µM; in the assay with NCI-H1299 it was over 100 µM; with HeLa, over 100 µM; in the assay on HCT-116, over 100 µM; in the assay with HT-29, over 100 µM.
As for `CN(Cc1cnc2nc(N)nc(N)c2n1)c1ccc(C(=O)N[C@@H](CCC(=O)O)C(=O)O)cc1` [METHOTREXATE], the GI50 with HL-60 [1] is 0.038 µM; with A549 [2], 0.014 µM; in the assay with NCI-H1299, 0.072 µM; with HeLa, over 100 µM; with HCT-116 it was 0.13 µM; in the assay with HT-29 it was over 100 µM. Besides, the Activity came out at 62% in the assay with A549 [8], 38% with A549 [9] and 0% with A549 [10].
Turning to `Nc1nc2cc(CNc3ccc(C(=O)N[C@@H](CCC(=O)O)C(=O)O)cc3)[nH]c2c(=O)[nH]1`, the GI50 was 47.4 µM in the assay with HL-60 [1]; 79 µM with A549 [2]; 73.1 µM in the assay on NCI-H1299; 85.1 µM in the assay with HeLa; over 100 µM in the assay on HCT-116; over 100 µM in the assay with HT-29.
Consider `CCN(Cc1cc2nc(N)[nH]c(=O)c2[nH]1)c1ccc(C(=O)N[C@@H](CCC(=O)O)C(=O)O)cc1`, for which the GI50 with HL-60 [1], in the assay with A549 [2], in the assay with NCI-H1299, with HeLa, with HCT-116 and with HT-29 was over 100 µM in each case.
Consider `C#CCN(Cc1cc2nc(N)[nH]c(=O)c2[nH]1)c1ccc(C(=O)N[C@@H](CCC(=O)O)C(=O)O)cc1`, for which the GI50 with HL-60 [1], in the assay on A549 [2], in the assay on NCI-H1299, in the assay with HeLa, with HCT-116 and in the assay with HT-29 was over 100 µM each time.
Regarding `C=CCn1c(CNc2ccc(C(=O)N[C@@H](CCC(=O)O)C(=O)O)cc2)cc2nc(N)[nH]c(=O)c21`, the GI50 in the assay with HL-60 [1] was 15.5 µM; in the assay on A549 [2], 57.3 µM; in the assay on NCI-H1299 it was 68.4 µM; in the assay with HeLa, 82.7 µM; in the assay with HCT-116, over 100 µM; with HT-29, 98.5 µM.
Regarding `Cn1c(CNc2ccc(C(=O)N[C@@H](CCC(=O)O)C(=O)O)cc2)cc2nc(N)[nH]c(=O)c21`, the GI50 is 13.5 µM in the assay on HL-60 [1]; 46 µM in the assay with A549 [2]; 51.3 µM in the assay with NCI-H1299; 94.4 µM with HeLa; over 100 µM in the assay with HCT-116; over 100 µM in the assay with HT-29.
